One compound from ChEMBL document CHEMBL1130037, “Synthesis and pharmacological properties of a close analogue of an antithrombotic pentasaccharide (SR 90107A/ORG 31540)” (J Med Chem, 1997) can be followed below.

One series concerns the target Antithrombin-III (Homo sapiens, UniProt P01008). The series is described as follows: Dissociation constant for Antithrombin-III. A digest of the protocol: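 Intrinsic protein fluorescence titration at 37 °C with stirring; oligosaccharides added to Tris-HCl 0.01 M pH 7.0, 0.15 M NaCl containing 5–60 nM human AT III (purified). Complex concentrations calculated assuming 1:1 stoichiometry; KD from Scatchard analysis. Mean ± SEM, n = 3.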

The target of the next series is Prothrombin (Homo sapiens, UniProt P00734). The series is described as follows: Inhibition of Thrombin generation was determined. It counts as functional. Summed up: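 Thrombin generation in human defibrinated platelet-poor citrated plasma at 37 °C. Cuvette held rabbit brain thromboplastin (amount giving 90 s Quick time), S-2222 (1.6 mM stock), compound in Tris-HCl pH 7.35, and CaCl2 (0.25 M stock). Plasma addition started the reaction; A405 followed 20 min. IC50 from area under curve by four-parameter logistic fit; mean with 95% CI, n = 3.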

For a further series, the system named is Rattus norvegicus. The series is described as follows: In vivo antithrombotic activity was determined in rats. The format is functional. Summed up:
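Stasis plus hypercoagulability venous thrombosis in male Sprague-Dawley rats (250-300 g) under pentobarbitone (30 mg/kg ip). Compounds given iv (penile vein) 5 min before human tissue factor (1 ng/kg iv over 30 s). Vena cava ligated 10 s later for 20 min; thrombus dried and weighed. ED50 = 50% thrombus weight reduction; mean with 95% CI, n = 6.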

In series [1] the target is Coagulation factor X (Homo sapiens) (UniProt P00742). The series is described as follows: Inhibition of blood coagulation factor Xa was determined by AT III. A digest of the protocol: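 Amidolytic assay in buffer: factor Xa (7.5 nkat/mL) incubated 2 min at 37 °C with AT III (0.5 unit/mL) and oligosaccharide at various concentrations in 20 mM Tris/maleate pH 7.4, 150 mM NaCl. Residual Xa measured with S-2222 (1 mM stock); stopped after 2 min with acetic acid, A405 read. Activity versus calibrated standard; mean ± SEM, n = 3.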
Sequence of Coagulation factor X (Homo sapiens) (P00742 41-179 limits assumed): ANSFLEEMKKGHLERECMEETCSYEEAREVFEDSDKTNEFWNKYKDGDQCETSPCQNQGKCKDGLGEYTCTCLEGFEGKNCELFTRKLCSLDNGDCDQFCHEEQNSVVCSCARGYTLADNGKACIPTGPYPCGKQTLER
Sequence of Coagulation factor X (Homo sapiens) (P00742 235-488 limits assumed): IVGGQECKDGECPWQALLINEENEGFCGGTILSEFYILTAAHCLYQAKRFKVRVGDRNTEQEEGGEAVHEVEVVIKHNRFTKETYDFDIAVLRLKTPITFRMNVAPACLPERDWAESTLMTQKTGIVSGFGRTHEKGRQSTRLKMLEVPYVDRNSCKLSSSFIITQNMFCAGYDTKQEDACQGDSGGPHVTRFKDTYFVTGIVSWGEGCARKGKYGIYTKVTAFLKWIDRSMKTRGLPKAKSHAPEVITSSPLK

Series [2] is described as follows: Elimination half life was determined. The format is ADME. A digest of the protocol:
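Rats with jugular catheter (pentobarbitone anesthesia), recovered overnight, received 100 nmol/kg iv bolus. Citrated blood collected; plasma levels measured by anti-factor Xa activity using each compound as its own reference. Half-life from slope of terminal phase; mean ± SEM, n = 4.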

Sequence of Antithrombin-III (P01008 whole entry): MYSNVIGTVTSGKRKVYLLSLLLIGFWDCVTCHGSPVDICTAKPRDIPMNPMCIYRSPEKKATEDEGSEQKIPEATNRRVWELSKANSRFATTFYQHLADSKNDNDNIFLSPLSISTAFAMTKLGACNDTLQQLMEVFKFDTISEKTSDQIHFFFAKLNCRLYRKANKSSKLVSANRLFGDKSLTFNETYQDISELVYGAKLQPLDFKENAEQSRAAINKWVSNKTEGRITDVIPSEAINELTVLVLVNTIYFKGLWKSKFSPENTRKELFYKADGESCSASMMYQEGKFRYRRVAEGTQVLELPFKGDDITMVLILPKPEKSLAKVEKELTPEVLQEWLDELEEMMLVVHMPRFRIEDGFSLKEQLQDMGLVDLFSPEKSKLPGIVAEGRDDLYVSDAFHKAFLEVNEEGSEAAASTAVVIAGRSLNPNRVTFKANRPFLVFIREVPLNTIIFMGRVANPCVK

`O=C([O-])C1O[C@@H](O[C@H]2C(O)C(NS(=O)(=O)[O-])[C@@H](O)O[C@H]2COS(=O)(=O)[O-])C(NS(=O)(=O)[O-])[C@@H](O)[C@@H]1O[C@@H]1OC(COS(=O)(=O)[O-])[C@@H](O[C@@H]2O[C@@H](C(=O)[O-])[C@@H](O[C@H]3O[C@@H](COS(=O)(=O)[O-])[C@@H](O)C(O)C3NS(=O)(=O)[O-])C(O)C2O)[C@H](OS(=O)(=O)[O-])C1OS(=O)(=O)[O-].[Na+].[Na+].[Na+].[Na+].[Na+].[Na+].[Na+].[Na+].[Na+].[Na+]` (stereo not given in full): the dissociation constant Kd – broadly, the constant that tells how readily two partners part at equilibrium – at Antithrombin-III was 58 nM. For the same compound, inhibition against Prothrombin was half-maximal at 130 nM (IC50). Moreover, the ED50 (as a rule, the dose at which the effect has come halfway, by size or by number of responders) in the series with Rattus norvegicus stood at 0.081 mg/kg. Moreover, the Activity in series [1] came to 850 U/mg. For the same compound, in series [2], the half-life (usually the time in which the quantity being followed falls by half) is 42 min.
